Experimental data: ChEMBL document CHEMBL1151806, “Indolizidine, antiinfective and antiparasitic compounds from Prosopis glandulosa var. glandulosa” (J Nat Prod, 2009)
Activity calls are given as the source filed them. No cut-off for these calls is given here.

Tests used:
Plasmodium berghei [1] = test: Antimalarial activity as reduced parasitaemia at day 3 against Plasmodium berghei NK65 infected Swiss Webster mice (Mus musculus) at 2 mg/kg/day intraperitoneal dose for 3 days; type: functional; set-up: scale not given: the % may be the effect or the level left
Outline: (§1)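 Peters 4-day suppressive test: male Swiss Webster mice (18–20 g) inoculated ip with 2·10^7 P. berghei NK-65 parasitized red cells. Compound in DMSO:PEG:water (1:3:6) given ip ~2 h post-infection, then once daily for 3 days (days 0–2). 5 mice/group; vehicle-treated control. Giemsa-stained tail blood smears read to day 28. % suppression = 100 − (treated/untreated parasitemia × 100). Cure = no parasitemia until day 28. Mice observed after each dose for signs of toxicity.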

Cryptococcus neoformans [2] = test: Antimicrobial activity against Cryptococcus neoformans ATCC 90113 infected in mouse assessed as […] elimination from brain tissue at 0.0625 mg/kg/day, ip for 5 days; type: functional; details: route intraperitoneal
Mus musculus = test: Toxicity in Swiss Webster mouse at 1 mg/kg, ip administered once daily for 3 days; type: organism-based; set-up: dose 1 mg/kg, route intraperitoneal; details: in vivo, 72 h; outline: as §1
Plasmodium berghei [3] = test: Antimalarial activity as elimination of parasitaemia at day 28 against Plasmodium berghei NK65 infected Swiss Webster mice (Mus musculus) at 2 mg/kg/day intraperitoneal dose for 3 days; type: functional, organism-based; outline: as §1
Plasmodium falciparum [4] = test: Antimalarial activity after 72 hrs against chloroquine-resistant Plasmodium falciparum W2 by pLDH activity; type: functional, organism-based; details: W2, 72 h
Outline: (§2)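 P. falciparum-infected red cells (2% parasitemia, 2% hematocrit) in RPMI-1640 with 10% human serum and 60 μg/mL amikacin, exposed to serial sample concentrations. Gassed with 90% N2/5% O2/5% CO2, incubated 37 °C for 72 h. Parasite LDH activity read colorimetrically with Malstat reagent.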

Plasmodium berghei [5] = test: Antimalarial activity as reduced parasitaemia at day 10 against Plasmodium berghei NK65 infected Swiss Webster mice (Mus musculus) at 1 mg/kg/day intraperitoneal dose for 3 days; type: functional; set-up: scale not given: the % may be the effect or the level left; outline: as §1
Leishmania donovani = test: Antileishmanial activity against Leishmania donovani promastigotes after 48 hrs by alamar blue assay; type: functional, organism-based
Vero [6] = test: Cytotoxicity against african green monkey Vero cells after 48 hrs by neutral red assay; type: cell-based, Chlorocebus sabaeus; details: vero
Outline: (§3)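 Cells seeded at 25,000/well, incubated 24 h, then exposed to samples for 48 h. Viable cells measured by Neutral Red uptake. IC50 from logarithmic plots of growth inhibition vs concentration. Doxorubicin positive control, DMSO vehicle control.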

Aspergillus fumigatus [7] = test: Antimicrobial activity against Aspergillus fumigatus ATCC 90906 by alamar blue assay; type: functional, organism-based
Outline: (§4)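 Samples serially diluted in 20% DMSO/saline, tested in duplicate. Inocula set by OD630: C. albicans RPMI pH 4.5, 1·10^4 CFU/mL; C. neoformans Sabouraud dextrose, 1·10^5; MRSA cation-adjusted Mueller-Hinton pH 7.3, 5·10^5; M. intracellulare 7H9/OADC + 5% Alamar Blue pH 7.3, 2·10^6; A. fumigatus RPMI pH 7.3 + 5% Alamar Blue, 3·10^4.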

LLC-PK1 = test: Cytotoxicity against pig LLC-PK1 cells after 48 hrs by neutral red assay; type: cell-based, Sus scrofa; details: llc-pk1; outline: as §3
Plasmodium berghei [8] = test: Antimalarial activity as reduced parasitaemia at day 17 against Plasmodium berghei NK65 infected Swiss Webster mice (Mus musculus) at 2 mg/kg/day intraperitoneal dose for 3 days; type: functional, organism-based; outline: as §1
Vero [9] = test: Cytotoxicity against african green monkey Vero cells; type: cell-based; details: Chlorocebus sabaeus; outline: as §3
[10] = tested on: Mycobacterium intracellulare; test: Antimicrobial activity against Mycobacterium intracellular ATCC 23068 by alamar blue assay; type: functional, organism-based
Outline: as §4, with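 “3·10^4. Read at 630 nm or 544ex/590em before and after incubation.” for “3·10^4.”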

Staphylococcus aureus [11] = test: Antimicrobial activity against methicillin-resistant Staphylococcus aureus ATCC 43300 by NCCLS method; type: functional, organism-based; outline: as §4
Staphylococcus aureus [12] = test: Antimicrobial activity against methicillin-resistant Staphylococcus aureus ATCC 43300 by NCCLS method in presence of 5% human serum; type: functional, organism-based
SK-MEL = test: Cytotoxicity against human SK-MEL cells after 48 hrs by neutral red assay; type: functional, cell-based; outline: as §3
Aspergillus fumigatus [13] = test: Antimicrobial activity against Aspergillus fumigatus ATCC 90906 by alamar blue assay in presence of 5% human serum; type: functional, organism-based
Plasmodium berghei [14] = test: Antimalarial activity as reduced parasitaemia at day 17 against Plasmodium berghei NK65 infected Swiss Webster mice (Mus musculus) at 1 mg/kg/day intraperitoneal dose for 3 days; type: functional, organism-based; outline: as §1
Plasmodium falciparum [15] = test: Antimalarial activity after 72 hrs against […] Plasmodium falciparum D6 by pLDH activity; type: functional, organism-based; details: D6, 72 h; outline: as §2
Cryptococcus neoformans [16] = test: Antimicrobial activity against Cryptococcus neoformans ATCC 90113 by NCCLS method in presence of 5% human serum; type: functional, organism-based
Plasmodium berghei [17] = test: Antimalarial activity as elimination of parasitaemia at day 28 against Plasmodium berghei NK65 infected Swiss Webster mice (Mus musculus) at 1 mg/kg/day intraperitoneal dose for 3 days; type: functional, organism-based; outline: as §1
Plasmodium berghei [18] = test: Antimalarial activity as reduced parasitaemia against Plasmodium berghei NK65 infected Swiss Webster mice (Mus musculus); type: functional
[19] = tested on: Mycobacterium intracellulare; test: Antimicrobial activity against Mycobacterium intracellular ATCC 23068 by alamar blue assay in presence of 5% human serum; type: functional, organism-based
Plasmodium berghei [20] = test: Antimalarial activity as reduced parasitaemia at day 3 against Plasmodium berghei NK65 infected Swiss Webster mice (Mus musculus) at 1 mg/kg/day intraperitoneal dose for 3 days; type: functional; set-up: scale not given: the % may be the effect or the level left; outline: as §1
Cryptococcus neoformans [21] = test: Antimicrobial activity against Cryptococcus neoformans ATCC 90113 by NCCLS method; type: functional, organism-based; outline: as §4
Candida albicans [22] = test: Antimicrobial activity against Candida albicans ATCC 90028 by NCCLS method in presence of 5% human serum; type: functional, organism-based
BT-549 = test: Cytotoxicity against human BT549 cells after 48 hrs by neutral red assay; type: functional, cell-based; details: BT-549, 48 h; outline: as §3
[23] = Toxicity in RBC assessed as hemolysis; type: cell-based; details: Erythrocyte
KB = test: Cytotoxicity against human KB cells after 48 hrs by neutral red assay; type: functional, cell-based; outline: as §3
Candida albicans [24] = test: Antimicrobial activity against Candida albicans ATCC 90028 by NCCLS method; type: functional, organism-based; outline: as §4
Plasmodium berghei [25] = test: Antimalarial activity as reduced parasitaemia at day 10 against Plasmodium berghei NK65 infected Swiss Webster mice (Mus musculus) at 10 mg/kg/day intraperitoneal dose for 3 days; type: functional; set-up: scale not given: the % may be the effect or the level left; outline: as §1
Plasmodium berghei [26] = test: Antimalarial activity as reduced parasitaemia at day 17 against Plasmodium berghei NK65 infected Swiss Webster mice (Mus musculus) at 10 mg/kg/day intraperitoneal dose for 3 days; type: functional; set-up: scale not given: the % may be the effect or the level left; outline: as §1
Plasmodium berghei [27] = test: Antimalarial activity as elimination of parasitaemia at day 28 against Plasmodium berghei NK65 infected Swiss Webster mice (Mus musculus) at 10 mg/kg/day intraperitoneal dose for 3 days; type: functional, organism-based; outline: as §1

## C[C@@H]1N[C@H](CCCCCCCCCCc2cc(CCCCCCCCCC[C@@H]3CC[C@H](O)[C@@H](C)N3)c3[n+](c2)CCC3)CC[C@H]1O.[Cl-] [PROSOPILOSIDINE]
Plasmodium berghei [1]
  Activity: 48%
Cryptococcus neoformans [2]
  Activity: 76%
Mus musculus
  Activity: Non-toxic
Plasmodium berghei [3]
  Activity: inactive
Plasmodium falciparum [4]
  IC50: 0.095 µg/mL
Plasmodium berghei [5]
  Activity: 40.5%
Leishmania donovani
  IC50: 0.7 µg/mL
  IC90: 1.9 µg/mL
Vero [6]
  IC50: Not Active
Aspergillus fumigatus [7]
  MFC: inactive
Aspergillus fumigatus [7]; Aspergillus fumigatus, ATCC 90906
  MIC: 5 µg/mL
Aspergillus fumigatus [7]; Aspergillus fumigatus, ATCC 90906, read-out: IC50
  IC50: 3 µg/mL
LLC-PK1
  IC50: Not Active
Plasmodium berghei [8]
  Activity: inactive
Vero [9]
  IC50: > 23.8 µg/mL
[10]
  IC50: 0.9 µg/mL
  MBC: 20 µg/mL
Staphylococcus aureus [11]
  IC50: 0.35 µg/mL
  MBC: 5 µg/mL
  MIC: 1.25 µg/mL
Staphylococcus aureus [12]
  Activity: Active
SK-MEL
  IC50: 4.5 µg/mL
Aspergillus fumigatus [13]
  Activity: Active
Plasmodium berghei [14]
  Activity: inactive
Plasmodium falciparum [15]
  IC50: 0.039 µg/mL
Cryptococcus neoformans [16]
  Activity: Active
Plasmodium berghei [17]
  Activity: inactive
Plasmodium berghei [18]
  ED50: 2 mg/kg
[19]
  Activity: Active
Plasmodium berghei [20]
  Activity: 48%
Cryptococcus neoformans [21]
  IC50: 0.4 µg/mL
  MIC: 0.63 µg/mL
Candida albicans [22]
  Activity: Active
BT-549
  IC50: 8.75 µg/mL
[23]
  IC50: 16 µg/mL
KB
  IC50: 7.5 µg/mL
Candida albicans [24]
  MFC: inactive
  MIC: inactive
Candida albicans [24]; Candida albicans, ATCC 90028, read-out: IC50
  IC50: 15 µg/mL

## CCO[C@H]1O[C@@H]2O[C@@]3(C)CC[C@H]4[C@H](C)CC[C@@H]([C@H]1C)[C@@]24OO3 [ARTEMOTIL]
Plasmodium berghei [25]
  Activity: 100%
Plasmodium berghei [26]
  Activity: 100%
Plasmodium berghei [27]
  Activity: Active
